# Activity calls are given as the source filed them. The rule behind the calls is not given here.
# Columns and labels:
# [1] = tested on: THP-1; experiment: Effect on TOMM20 protein expression in human THP1 cells at 10 uM after 24 hrs by proteome analysis relative to control; assay type: functional
# In short: (§1)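 PMA-differentiated THP-1 macrophages given 10 μM compound or DMSO for 24 h, then lysed in TRIzol. Proteins reduced with DTT, alkylated with iodoacetamide, digested with trypsin (1:50 w/w) for 16 h at 30 °C. Biological replicates pooled, analysed by LC-MS/MS on an Orbitrap Velos Pro with a 4 h gradient, FDR ≤0.05. Only unique peptides used; log2 peptide ratios averaged per protein and tested by one-sample t test versus vehicle.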
# [2] = tested on: THP-1; experiment: Effect on CDK12 protein expression in human THP1 cells at 10 uM after 24 hrs by proteome analysis relative to control; assay type: functional; in short: as §1
# [3] = tested on: THP-1; experiment: Effect on CELSR3 protein expression in human THP1 cells at 10 uM after 24 hrs by proteome analysis relative to control; assay type: functional; in short: as §1
# [4] = tested on: THP-1; experiment: Effect on NCSTN protein expression in human THP1 cells at 10 uM after 24 hrs by proteome analysis relative to control; assay type: functional; in short: as §1
# [5] = Upregulation of ABCA1 mRNA expression in human THP1 cells at 10 uM after 24 hrs by qPCR method relative to control; assay type: functional, cell-based; conditions: THP-1
# In short: (§2)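 THP-1 macrophages treated for 24 h with 10 μM compound, 10 μM pioglitazone or DMSO. Total RNA extracted and converted to cDNA; ABCA1 or ABCG1 measured by SYBR Green qPCR and expressed relative to 18S. Mean ± SD of four independent experiments; one-way ANOVA with Bonferroni test against DMSO.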
# [6] = Upregulation of ABCG1 protein expression in human THP1 cells at 10 uM after 24 hrs by Western blot method; assay type: functional, cell-based; conditions: THP-1
# In short: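 PMA-differentiated THP-1 macrophages (200 nM PMA, 72 h) exposed to 10 μM agent or DMSO vehicle for 24 h. Lysis in NP40 buffer with protease inhibitors, then Bradford protein assay. 20 μg protein run on SDS-PAGE, blotted to PVDF and probed with anti-ABCG1, β-actin as reference. ECL band densitometry from four independent experiments.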
# [7] = tested on: THP-1; experiment: Effect on MAN2A1 protein expression in human THP1 cells at 10 uM after 24 hrs by proteome analysis relative to control; assay type: functional; in short: as §1
# [8] = tested on: THP-1; experiment: Suppression of ABCA1 mRNA degradation in human THP1 cells at 10 uM in presence of de novo gene transcription inhibitor actinomycin D at 2 hrs by qPCR method; assay type: functional, cell-based
# In short: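 Differentiated THP-1 macrophages treated with 10 μM compound or DMSO for 24 h, then given 5 μg/mL actinomycin D and lysed at set time points. Total RNA extracted and reverse-transcribed; ABCA1 mRNA measured by SYBR Green qPCR normalised to 18S. Four independent experiments.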
# [9] = tested on: THP-1; experiment: Effect on MYL12A protein expression in human THP1 cells at 10 uM after 24 hrs by proteome analysis relative to control; assay type: functional; in short: as §1
# [10] = tested on: THP-1; experiment: Effect on CPA3 protein expression in human THP1 cells at 10 uM after 24 hrs by proteome analysis relative to control; assay type: functional; in short: as §1
# [11] = tested on: THP-1; experiment: Effect on MYL12B protein expression in human THP1 cells at 10 uM after 24 hrs by proteome analysis relative to control; assay type: functional; in short: as §1
# [12] = tested on: THP-1; experiment: Effect on COMMD1 protein expression in human THP1 cells at 10 uM after 24 hrs by proteome analysis relative to control; assay type: functional; in short: as §1
# [13] = tested on: THP-1; experiment: Effect on SMO protein expression in human THP1 cells at 10 uM after 24 hrs by proteome analysis relative to control; assay type: functional; in short: as §1
# [14] = tested on: THP-1; experiment: Effect on DYNLL2 protein expression in human THP1 cells at 10 uM after 24 hrs by proteome analysis relative to control; assay type: functional; in short: as §1
# [15] = tested on: THP-1; experiment: Effect on NBEA protein expression in human THP1 cells at 10 uM after 24 hrs by proteome analysis relative to control; assay type: functional; in short: as §1
# [16] = tested on: THP-1; experiment: Effect on TARBP1 protein expression in human THP1 cells at 10 uM after 24 hrs by proteome analysis relative to control; assay type: functional; in short: as §1
# [17] = tested on: THP-1; experiment: Effect on SHMT1 protein expression in human THP1 cells at 10 uM after 24 hrs by proteome analysis relative to control; assay type: functional; in short: as §1
# [18] = tested on: THP-1; experiment: Effect on MCM8 protein expression in human THP1 cells at 10 uM after 24 hrs by proteome analysis relative to control; assay type: functional; in short: as §1
# [19] = tested on: THP-1; experiment: Effect on GOLGA5 protein expression in human THP1 cells at 10 uM after 24 hrs by proteome analysis relative to control; assay type: functional; in short: as §1
# [20] = tested on: THP-1; experiment: Effect on MGA protein expression in human THP1 cells at 10 uM after 24 hrs by proteome analysis relative to control; assay type: functional; in short: as §1
# [21] = tested on: THP-1; experiment: Effect on ART4 protein expression in human THP1 cells at 10 uM after 24 hrs by proteome analysis relative to control; assay type: functional; in short: as §1
# [22] = tested on: THP-1; experiment: Effect on DBI protein expression in human THP1 cells at 10 uM after 24 hrs by proteome analysis relative to control; assay type: functional; in short: as §1
# [23] = Upregulation of ABCG1 mRNA expression in human THP1 cells at 10 uM after 24 hrs by qPCR method relative to control; assay type: functional, cell-based; conditions: THP-1; in short: as §2
# [24] = tested on: THP-1; experiment: Induction of 1% human plasma-mediated cholesterol efflux from [3H]-cholesterol labeled human THP1 cells at 10 uM preincubated for 24 hrs followed by 1% human plasma addition measured after 6 hrs by scintillation counting method; assay type: functional
# In short: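 Differentiated THP-1 macrophages loaded with [3H]-cholesterol for 24 h in the presence of compound, or pioglitazone 10 μM as positive control. Medium then replaced with serum-free RPMI containing compound, with or without acceptor (10 μg/mL apo A1 or 1% human plasma from fasted volunteers), for 6 h. Efflux % = extracellular/total cpm with acceptor minus without acceptor, ×100, by scintillation counting. Three independent experiments.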
# [25] = tested on: THP-1; experiment: Effect on SDE2 protein expression in human THP1 cells at 10 uM after 24 hrs by proteome analysis relative to control; assay type: functional; in short: as §1
# [26] = tested on: THP-1; experiment: Effect on HIST1H2AB protein expression in human THP1 cells at 10 uM after 24 hrs by proteome analysis relative to control; assay type: functional; in short: as §1
smiles,measurement,setting,value
C/C=C(/C)C(=O)OC[C@H]1[C@@H](Cc2ccc(OC)c(OC)c2)CO[C@@H]1c1ccc(OC)c(OC)c1,fold change (FC),[1],1.6
same,fold change (FC),[2],1.5
same,fold change (FC),[3],1.6
same,fold change (FC),[4],1.7
same,fold change (FC),[5],2.4
same,Activity,[6],Active
same,fold change (FC),[7],2
same,Activity,[8],Active
same,fold change (FC),[9],2.2
same,fold change (FC),[10],1.7
same,fold change (FC),[11],2
same,fold change (FC),[12],1.5
same,fold change (FC),[13],2.1
same,fold change (FC),[14],1.7
same,fold change (FC),[15],1.6
same,fold change (FC),[16],0.6
same,fold change (FC),[17],1.8
same,fold change (FC),[18],0.5
same,fold change (FC),[19],2.3
same,fold change (FC),[20],1.7
same,fold change (FC),[21],1.6
same,fold change (FC),[22],1.6
same,fold change (FC),[23],3.8
same,Activity,[24],Active
same,fold change (FC),[25],0.6
same,fold change (FC),[26],0.6
